We go through one compound from ChEMBL document CHEMBL4340525, “Tumor-Targeted Delivery of 6-Diazo-5-oxo-l-norleucine (DON) Using Substituted Acetylated Lysine Prodrugs” (J Med Chem, 2019).

A short description of data set [1]: Prodrug conversion in human DU4475 cells suspended in human plasma assessed as 6-diazo-5-oxo-L-norleucine formation at 20 uM measured after 1 hr by LC-MS/MS analysis. Type of data set: ADME, cell-based. To be noted: du-4475, 1 h. The method in brief: (§1)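 Cells were grown in RPMI 1640 with 10% FBS, washed in DPBS and resuspended in human plasma at 10 million cells/mL. After 5 min preincubation at 37 °C, compound was added at 20 µM final for 1 h. The mix was centrifuged at 10 000g and the washed pellet and plasma were quantified separately. DON was read by LC-MS/MS after dabsyl chloride derivatisation, intact prodrug directly. Standard curves were made in naive cells or plasma.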

In a further data set the target is Procathepsin L (Homo sapiens, UniProt P07711). In words: Stability of the compound assessed as recombinant human cathepsin L-mediated compound hydrolysis by measuring parent compound remaining at 1 uM measured after 3 hrs by UHPLC-MS analysis. Type of data set: ADME. The essentials:
(§2)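 Compound at 1 µM was incubated at 37 °C with shaking in 50 mM MES pH 6 with 5 mM DTT. Recombinant human enzyme final levels: HDAC2 10 µg/mL, cathepsin B 1 µg/mL, cathepsin L 0.1 µg/mL, alone or cathepsins B+L combined. Aliquots were quenched in methanol with losartan at 0.25, 0.5, 1 and 3 h. Parent remaining by Q-TOF LC-MS.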

A short description of data set [2]: Stability in mouse plasma assessed as parent compound remaining at 20 uM measured after 1 hr by LC-MS/MS analysis.
A short description of data set [3]: Stability of the compound in wild-type C57BL/6 mouse plasma measured after 60 mins by UHPLC-MS analysis. Conditions: 1 h. The format is ADME, cell-free.
Data set [4] can be described thus: Tmax in CES1-deficient C57BL/6 mouse jejunum implanted with mouse EL4 cells at 3.2 mg/kg, sc administered as single dose by LC-MS/MS analysis. Type of data set: ADME, organism-based. To be noted: in vivo, BLD = below limit of detection. The essentials: (§3)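 Male and female C57BL/6 CES1-/- mice, 6–8 weeks old, carried flank EL4 tumours from SC injection of 1 × 10^6 cells in PBS. Dosing began at about 400 mm3 mean tumour volume. Each mouse got one SC dose of 3.2 mg/kg (1 mg/kg DON equivalent) in ethanol/Tween 80/saline 5:10:85. Plasma, jejunum and tumour were taken at set times, n = 3 per time point. Prodrug and dabsyl-derivatised DON were measured by LC-MS/MS. Noncompartmental analysis: Cmax and Tmax observed, AUClast by log-linear trapezoidal rule.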

A short description of data set [5]: Drug level in mouse EL4 cells implanted in CES1-deficient C57BL/6 mouse assessed as tumor cell to plasma ratio at 3.2 mg/kg, sc administered as single dose measured after 1 hr by LC-MS/MS analysis. Type of data set: ADME, organism-based.
Data set [6] can be described thus: Tmax in CES1-deficient C57BL/6 mouse tumor implanted with mouse EL4 cells at 3.2 mg/kg, sc administered as single dose by LC-MS/MS analysis. Type of data set: ADME, organism-based, Neoplasm. The essentials: as §3
Data set [7] can be described thus: Cmax in CES1-deficient C57BL/6 mouse plasma implanted with mouse EL4 cells assessed as 6-diazo-5-oxo-L-norleucine level at 3.2 mg/kg, sc administered as single dose by LC-MS/MS analysis. Also noted: dose 3.2 mg/kg, route subcutaneous. Type of data set: ADME, organism-based. To be noted: in vivo. The method in brief: as §3
The target of another data set is Histone deacetylase 2 (Homo sapiens, UniProt Q92769). The data set is described as follows: Stability of the compound assessed as recombinant human HDAC2-mediated compound hydrolysis by measuring parent compound remaining at 1 uM measured after 3 hrs by UHPLC-MS analysis. The format is ADME. The essentials: as §2
A short description of data set [8]: Stability in human liver microsomes assessed as parent compound remaining at 1 uM measured after 1 hr by LC-MS/MS analysis. The format is ADME, Microsome. To be noted: read-out: Stability. The essentials:
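Human liver microsomes (0.2 mg/mL protein) or S9 fraction (0.5 mg/mL) were incubated with prodrug at 1 µM final, 37 °C, 1 h with shaking. Reactions were quenched in triplicate with three volumes acetonitrile containing losartan. Parent remaining was taken from analyte/internal-standard peak-area ratio by UHPLC-MS/MS.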
In general terms: Liver microsomes are a subcellular fraction often used to study metabolism.

Data set [9] can be described thus: Drug level in human P493B cells suspended in human plasma assessed as tumor cell to plasma ratio by measuring 6-diazo-5-oxo-L-norleucine formation at 20 uM measured after 1 hr by LC-MS/MS analysis. Type of data set: ADME, cell-based. The method in brief: as §1
Data set [10] in a line: Cmax in CES1-deficient C57BL/6 mouse jejunum implanted with mouse EL4 cells at 3.2 mg/kg, sc administered as single dose by LC-MS/MS analysis. The format is ADME, organism-based. Also on record: dose 3.2 mg/kg, route subcutaneous. Conditions: in vivo, BLD = below limit of detection. The essentials: as §3
The nature of data set [11]: Stability in human plasma suspended with human P493B cells at 20 uM measured after 1 hr by LC-MS/MS analysis. Type of data set: ADME, cell-free. The essentials:
as §1

Data set [12] in a line: Tmax in CES1-deficient C57BL/6 mouse tumor implanted with mouse EL4 cells assessed as 6-diazo-5-oxo-L-norleucine level at 3.2 mg/kg, sc administered as single dose by LC-MS/MS analysis. To be noted: in vivo. The format is ADME, organism-based, Neoplasm. The method in brief: as §3
Data set [13] in a line: Prodrug conversion in human P493B cells suspended in human plasma assessed as deacetylation by measuring (6a) (S)-2-{(S)-2-[(Adamantane-1-carbonyl)-amino]-6-amino-hexanoylamino}-6-diazo-5-oxo-hexanoic acid isopropyl ester formation measured after 1 hr by HRMS analysis. Type of data set: ADME, cell-based. The method in brief: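 Metabolite identification: compound was incubated 1 h with 10 million P493B cells suspended in 1 mL human plasma. Cell pellets were collected and metabolites identified by HRMS.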

The nature of data set [14]: Tmax in CES1-deficient C57BL/6 mouse plasma implanted with mouse EL4 cells at 3.2 mg/kg, sc administered as single dose by LC-MS/MS analysis. Type of data set: ADME, organism-based. The method in brief: as §3
Data set [15] in a line: AUC in CES1-deficient C57BL/6 mouse jejunum implanted with mouse EL4 cells assessed as 6-diazo-5-oxo-L-norleucine level at 3.2 mg/kg, sc administered as single dose by LC-MS/MS analysis. To be noted: in vivo.
A short description of data set [16]: Prodrug conversion in human H69 cells suspended in human plasma assessed as 6-diazo-5-oxo-L-norleucine formation at 20 uM measured after 1 hr by LC-MS/MS analysis. Type of data set: ADME, cell-based. To be noted: nci-h69, 1 h. The method in brief:
as §1

The next data set deals with Cathepsin B (Homo sapiens, UniProt P07858). In words: Stability of the compound assessed as recombinant human cathepsin B-mediated compound hydrolysis by measuring parent compound remaining at 1 uM measured after 3 hrs by UHPLC-MS analysis. The format is ADME. The method in brief:
as §2

Data set [17] is described as follows: Stability in swine plasma assessed as parent compound remaining at 20 uM measured after 1 hr by LC-MS/MS analysis. Conditions: Sus scrofa, pig.
Data set [18] in a line: Prodrug conversion in human P493B cells suspended in human plasma assessed as 6-diazo-5-oxo-L-norleucine formation at 20 uM measured after 1 hr by LC-MS/MS analysis. Type of data set: ADME, cell-based. The method in brief: as §1
Data set [19] in a line: Prodrug conversion in human plasma suspended with human DU4475 cells assessed as 6-diazo-5-oxo-L-norleucine formation at 20 uM measured after 1 hr by LC-MS/MS analysis. Type of data set: ADME, cell-free. The method in brief:
as §1

Data set [20] in a line: Stability in human plasma suspended with human P493B cells at 20 uM by LC-MS/MS analysis. Conditions: TDE = time-dependent effect. The format is ADME. The method in brief: as §1
The nature of data set [21]: Stability in human plasma assessed as parent compound remaining at 20 uM measured after 1 hr by LC-MS/MS analysis.

Sequence of Procathepsin L (P07711 whole entry): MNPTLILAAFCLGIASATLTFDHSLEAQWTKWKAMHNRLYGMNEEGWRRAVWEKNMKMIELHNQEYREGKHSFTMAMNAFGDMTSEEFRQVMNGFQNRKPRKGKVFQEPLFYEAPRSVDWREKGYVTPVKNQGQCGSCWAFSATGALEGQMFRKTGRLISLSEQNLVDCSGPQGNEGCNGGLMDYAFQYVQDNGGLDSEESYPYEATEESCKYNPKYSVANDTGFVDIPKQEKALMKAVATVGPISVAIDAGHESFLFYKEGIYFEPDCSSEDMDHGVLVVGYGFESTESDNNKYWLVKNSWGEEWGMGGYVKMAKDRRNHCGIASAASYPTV
Sequence of Histone deacetylase 2 (Q92769 whole entry): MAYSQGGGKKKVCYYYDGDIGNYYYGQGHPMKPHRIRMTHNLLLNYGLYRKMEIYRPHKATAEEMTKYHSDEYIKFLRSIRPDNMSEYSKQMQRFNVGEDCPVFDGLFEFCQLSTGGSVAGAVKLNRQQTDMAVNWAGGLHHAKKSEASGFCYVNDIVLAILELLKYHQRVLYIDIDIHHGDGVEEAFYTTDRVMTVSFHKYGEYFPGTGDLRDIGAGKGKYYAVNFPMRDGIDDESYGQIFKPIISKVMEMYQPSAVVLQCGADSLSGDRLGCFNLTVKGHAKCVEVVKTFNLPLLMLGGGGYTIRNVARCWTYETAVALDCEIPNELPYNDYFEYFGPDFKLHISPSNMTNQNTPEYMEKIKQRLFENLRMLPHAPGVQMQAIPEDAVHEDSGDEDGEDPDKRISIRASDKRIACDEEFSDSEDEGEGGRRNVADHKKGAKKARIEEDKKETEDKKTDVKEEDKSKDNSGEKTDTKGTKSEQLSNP

In general, Tmax refers to the time from dosing to the highest level. For orientation: Kp means tissue or fluid exposure divided by exposure in the circulation. The term Cmax denotes the peak of the concentration-time curve. With `CC(=O)NCCCC[C@H](NC(=O)C12CC3CC(CC(C3)C1)C2)C(=O)N[C@@H](CCC(=O)C=[N+]=[N-])C(=O)OC(C)C`, the Drug metabolism was 11.8 µM in data set [1]; “Metabolite_Detected” in data set [13]; 9.95 µM in data set [16]; 8.81 µM in [18]; 0.25 to 0.5 µM in data set [19]. Moreover, the Stability on Procathepsin L is given as 36%; in [2], 0%; in data set [3], “Unstable”; on Histone deacetylase 2 it was more than 95%; in [11], “Stable”; on Cathepsin B, 64%. Also, the Stability in [17] was 108%; in [20], “Tde”; in data set [21], 107%. The Tmax entry is “Bld” in data set [4], 30 min in data set [6], 60 min in data set [12] and 15 min in [14]. Also, in data set [5], the Kp at 1 h turned out to be 16. The Cmax is 0.44 µM in data set [7] and “Bld” in data set [10]. Also, the remaining at 1 h, 1 µM in data set [8] was found to be 100%. In addition, the Ratio in data set [9] amounted to 22. Besides, in [15], the AUC worked out at 0.45 nmol·h/g.
